# High-throughput results from PubChem.
# HCV NS3 hel inh: HCV NS3 helicase inhibition; NS3 helicase DNA unwinding, Cy5 molecular beacon fluorescence; inhibition, % at 10.9 µM; AID 1800; 0.56% of 290,000 active;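 active means inhibition above the mean of all tested compounds plus 3 SD, set per campaign, cut at about 35% in these data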;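 further: 0% = DMSO wells and 100% = thioflavine S control wells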
#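 Compound dosing – single dose, 10.9 µM nominal final, DMSO 0.8% final · System – NS3 helicase fragment of HCV · Buffer or medium – MOPS pH 6.5, MgCl2, DTT, Tween20, BSA · Signal – Cy5 beacon fluorescence read at start and 1 h · Also added – annealed dual-labelled DNA beacon duplex, ATP-started · Schedule – 1 h at 25 °C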
# ALR inh: inhibitors of human sulfhydryl oxidase ALR | purified ALR, DTT oxidation, H2O2 HRP-luminol luminescence | inhibition, % (test concentration not listed) | 3.8% of 290,000 active | AID 485317;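 active means mean replicate inhibition above about 79%, with every replicate also reaching it, limit read from the data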
# Target sequence (P55789 whole entry, looked up): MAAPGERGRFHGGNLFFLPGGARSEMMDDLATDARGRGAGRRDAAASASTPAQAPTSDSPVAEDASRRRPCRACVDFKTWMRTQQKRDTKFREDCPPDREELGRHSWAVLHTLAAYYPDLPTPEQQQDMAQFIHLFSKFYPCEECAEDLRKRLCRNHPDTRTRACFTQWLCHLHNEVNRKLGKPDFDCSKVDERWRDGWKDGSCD
# ZTA counter: blocks Epstein-Barr virus ZTA, an EBNA-1 counter-screen; P03206; ZTA-DNA binding, fluorescence polarization; inhibition, % at 11 µM; 0.15% of 320,000 active; AID 2234; in the data active means inhibition above about 33%
# Target sequence (P03206 whole entry, looked up): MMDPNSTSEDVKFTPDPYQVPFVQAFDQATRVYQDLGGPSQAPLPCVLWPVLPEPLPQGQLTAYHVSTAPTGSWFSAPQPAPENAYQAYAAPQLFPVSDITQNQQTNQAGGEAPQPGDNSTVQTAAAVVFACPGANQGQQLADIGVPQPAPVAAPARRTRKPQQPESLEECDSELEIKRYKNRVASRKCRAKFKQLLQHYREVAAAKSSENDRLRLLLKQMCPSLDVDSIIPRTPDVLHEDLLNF
# M18AAP inhibitor: blocks P. falciparum M18 aspartyl aminopeptidase | recombinant PfM18AAP, H-Glu-NHMec fluorogenic cleavage | inhibition, % at 7.35 µM | 1.2% of 290,000 active | AID 1822;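 active means inhibition above the campaign mean inhibition over all tested compounds plus 3 SD, cut at about 28% in these data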;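 further: 0% = plate median of test compound wells and 100% = 2 mM ZnCl2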
# HCV core dimer: blocks dimerization of HCV core protein. AID 1899. inhibition, % at 5 µM. TR-FRET GST/Flag-core106 dimerization, 1536-well. 0.33% of 300,000 active;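 active means inhibition above the mean of all tested compounds plus 3 SD, set per screening campaign, cut at about 45% in these data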
#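 Material: GST/Flag-tagged HCV core106 proteins. Incubation: 4 h, 22.5 °C incubation. Read-out basis: inhibition (%) from 671 over 617 nm ratio. Measured by: TR-FRET, excitation 340 nm, emission 617 and 671 nm.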
# EBNA-1 inhibitor: blocks EBNA-1 binding to DNA; EBNA-1 DNA binding, fluorescence polarization; inhibition, % at 14.8 µM; 0.34% of 300,000 active; AID 1950; in the data active means inhibition above about 28%
# * hit, by the source's call; nt = no result shown. This is a sample that favours compounds with a hit; in the whole collection about 5.2% have one here.
SMILES,HCV NS3 hel inh,ALR inh,ZTA counter,M18AAP inhibitor,HCV core dimer,EBNA-1 inhibitor
COc1ccc(/C=N/NC(=O)c2[nH]c3ccc(Cl)cc3c2-c2ccccc2)c(C(=O)O)c1OC,-21,98*,10,8,8,8
Cc1nc(N2CCCCC2)c2sc(=S)n(C)c2n1,3,25,-15,1,-3,8
CCCCOc1ccc(-c2c(C(=O)Nc3ccccc3)c(C)[nH]c(=S)c2C#N)cc1,8,12,0,0,26,-1
Cc1ccc(NC(=S)NNc2ccc(C(=O)O)cc2[N+](=O)[O-])cc1C,nt,99*,3,nt,-11,-1
CCCCc1nnc(NC(=O)CSc2nc(O)c(Cc3ccccc3)c(=O)[nH]2)s1,10,99*,-12,-1,-6,-12
Cc1nc2ccc(S(=O)(=O)NCC(=O)N(C)Cc3ccccc3)cc2s1,0,99*,14,3,-7,4
O=C(Nc1cccc(Cl)c1)c1ccc(NC2=NC3CS(=O)(=O)CC3S2)cc1 (stereo not drawn),-6,-8,14,1,11,0
Cc1cc(NC(=O)CSc2ncnc3sc(C)c(C)c23)no1,-11,-64,7,-2,0,2
COC1=C/C(=C/c2c(N)n3nc(CC(=O)N4CCCC4)sc3nc2=O)C=CC1=O,4,84*,6,3,-18,5
COc1ccccc1/C=C1\SC(=S)N(C(C(=O)O)c2ccccc2)C1=O (stereo not drawn),31,51,12,11,7,-9
COc1ccc(Nc2ccccc2C(=O)O)cc1,17,99*,-4,3,-9,7
CCOC(=O)NC(=O)/C(C#N)=N/Nc1c(F)cccc1F,-4,nt,-19,-5,-4,-4
O=C(CSc1nnc(CNC(=O)c2ccco2)o1)Nc1cccc(F)c1,3,-2,-6,-18,-1,-11
CCN(CC)S(=O)(=O)c1ccc(S(=O)(=O)N(CC(=O)Nc2ccccc2)CC2CCCO2)cc1 (stereo not drawn),8,98*,5,-3,6,1
COc1ccc(OC)c(NC(=O)CSc2nnc(CNc3ccc(F)cc3)o2)c1,-8,91*,1,7,5,-17
COc1cccc(-c2nc(CS(=O)CC(=O)NCc3ccc4c(c3)OCO4)c(C)o2)c1 (stereo not drawn),0,99*,0,4,4,3
Cc1cc(Sc2ncnc(N)c2[N+](=O)[O-])ncn1,-3,46,15,-13,0,0
N#C/C(=C\c1ccc([N+](=O)[O-])o1)C(=O)Nc1ccc(F)cc1,43*,-19,79*,10,35,37*
Cc1c(O)nc(SCC(=O)Nc2cccc(C(F)(F)F)c2)n(-c2ccccc2)c1=O,1,99*,nt,-8,nt,nt
CN1/C(=C\C=N\NC(=O)c2ccc(O)cc2)C(C)(C)c2ccccc21,-3,19,-4,3,-17,5
CCOc1cc(NC2CS(=O)(=O)CC2O)c(OCC)cc1NC(=O)c1ccccc1 (stereo not drawn),0,89*,6,0,-19,1
CC(Cn1cncn1)C(=O)N1CCN(S(=O)(=O)c2ccc(Cl)cc2)CC1 (stereo not drawn),4,2,0,0,7,8
Cc1ccc(-c2ccc(CCC(=O)O)n2NC(=O)c2ccco2)cc1,8,92*,-5,-1,-7,-8
O=C(NC(=S)NNC(=O)c1ccccc1[N+](=O)[O-])c1ccc(Br)cc1,16,99*,-8,14,5,-4
Cc1ccc(CNC(=O)C(NS(=O)(=O)c2ccc3nc(C)sc3c2)C(C)C)cc1 (stereo not drawn),10,93*,13,10,0,12
SMILES,HCV NS3 hel inh,ALR inh,ZTA counter,M18AAP inhibitor,HCV core dimer,EBNA-1 inhibitor
CC1=NOC(=O)/C1=C\c1ccc(-c2ccccc2Br)o1,23,nt,nt,-4,nt,nt
CCOc1nc(Oc2cccc(C(=O)O)c2)nc(Oc2cccc(C(=O)O)c2)n1,0,97*,-1,8,1,-5
CC(=O)N1CCN=C1SCc1ccccc1,2,3,-6,0,2,0
O=C(Cc1ccccc1F)Nc1ccccc1N1CCCC1,2,98*,nt,1,nt,nt
CNC(=O)Nc1ccc2nc(C)oc2c1,6,-4,-18,3,-7,-9
CC(C)c1ccc(NC(=O)c2cccnc2)cc1,3,2,3,2,0,1
O=C(CN(Cc1ccccc1)C(=O)CCl)c1cccc(Br)c1,nt,3,2,nt,-7,-4
Cn1c(-c2ccccc2)cnc1SCC(=O)N1CCCCC1,-5,100*,-31,-8,-4,-11
CC(=O)C1=C(O)C(=O)N(c2ccc(O)cc2)C1c1ccc(C)cc1 (stereo not drawn),1,99*,-10,1,-2,-7
O=C(c1cccc(Oc2c(Cl)cccc2[N+](=O)[O-])c1)N1CCOCC1,5,-2,-5,0,2,4
COC(=O)c1c(N)sc2c1CC(C)(C)OC2,17,98*,2,-2,-1,-5
CC(=O)NCCNC(=O)c1ccc(CSc2nc3ccccc3s2)cc1,5,99*,-12,0,3,-5
O=C(CNC(=O)c1ccccn1)N/N=C/c1ccc2c(c1)OCO2,2,72,12,18,-12,7
CN(C)C(=O)c1c(-c2ccccc2)oc2ccc(O)cc12,7,98*,12,3,11,2
CCOC(=O)CSc1cc(C)c(C#N)c2nc3ccccc3n12,6,99*,-10,-11,-20,11
CCN(CC1CCCN(CCc2cccc(OC)c2)C1)C(=O)c1ccoc1 (stereo not drawn),2,-2,-12,-2,1,4
C=CCn1c(COc2ccccc2OC)nc2ccccc21,3,-3,1,2,10,1
Cc1cc(N2CCOCC2)c2c(N)c(C)cc(C)c2n1,-1,99*,-10,8,-10,3
Cc1cc(/C=c2\sc3nc4ccccc4n3c2=O)c(C)n1-c1ccc(C(=O)O)cc1,17,nt,nt,12,nt,nt
CCN(CC)CCCN(C(=O)c1cccc(C)c1)c1nc(-c2ccc(OC)cc2)cs1,-78,96*,5,-9,4,-9
CCOC(=O)N1CCC(NC(=O)CS(=O)(=O)Cc2nc(-c3ccc(C)cc3)oc2C)CC1,5,3,17,2,-14,9
COc1ccc(C(=O)COc2ccccc2C(=O)Nc2ccccc2)cc1,-13,nt,4,-7,8,-18
COc1cccc(S(=O)(=O)N2CCN(Cc3ccc4c(c3)OCO4)CC2)c1,-9,2,1,-4,5,2
CCOC(=O)N1CCN(C(=O)CSCc2nc(-c3ccccc3C)oc2C)CC1,-2,99*,7,-9,0,0
O=C(Nc1ccc(O)cc1)C1CC=CCC1 (stereo not drawn),6,99*,-22,9,13,-6
O=c1[nH]c(/C=C/c2ccccc2F)nc2ccccc12,-2,-4,nt,1,nt,nt
